# An excerpt weighted towards active compounds, which were near 1.8% of everything screened.
# TNAP inh noacc – TNAP (human) inhibition, acceptor-free conditions | inhibition, % at 20 µM | P05186 | AID 1012 | 200,000 compounds, 0.26% hits | purified TNAP, CDP-star luminescence, 30 min;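 active means tissue-nonspecific alkaline phosphatase inhibition above about 50% at 20 µM in the single-dose screen, limit read from the data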;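 further: 0% = DMSO negative control and 100% = EDTA positive control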
# TNAP act hi DEA – increases human TNAP activity under high phosphate acceptor concentration. P05186. purified TNAP, CDP-star luminescence, 1 M DEA, 30 min; active compounds read high; 0 = EDTA background, 1 = DMSO-only activity. activation factor at 20 µM. 200,000 tested, under 10 active. AID 1136;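 active means activation factor at least 2 at 20 µM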
#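 system = human TNAP | amount = enzyme diluted 1/800 final | reagent = 100 µM CDP-star substrate | signal = luminescent substrate turnover signal | dosing = one dose, 20 µM | benchmarks = EDTA negative control, DMSO positive control | measure = activation factor | timing = 30 min reaction, room temperature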
# Insulin prom up – MIN6 insulin promoter up-regulation. MIN6 insulin promoter-GFP reporter, high-content imaging; active compounds read high. z-score at 5 µM. 190,000 compounds, 0.3% hits;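 active means z-score above 3 at 5 µM with at least 500 cells counted in the well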
# NCF1 inh – inhibitors of human p47phox binding; 220,000 compounds, 0.53% hits; p47phox/p22phox peptide binding, fluorescence polarization, 2 h; inhibition, % at 24.7 µM; P14598;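 active means inhibition above about 30%, limit read from the data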;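 further: 0% = p47phox with labelled peptide and 100% = labelled peptide alone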
# Target sequence (P14598 whole entry, looked up): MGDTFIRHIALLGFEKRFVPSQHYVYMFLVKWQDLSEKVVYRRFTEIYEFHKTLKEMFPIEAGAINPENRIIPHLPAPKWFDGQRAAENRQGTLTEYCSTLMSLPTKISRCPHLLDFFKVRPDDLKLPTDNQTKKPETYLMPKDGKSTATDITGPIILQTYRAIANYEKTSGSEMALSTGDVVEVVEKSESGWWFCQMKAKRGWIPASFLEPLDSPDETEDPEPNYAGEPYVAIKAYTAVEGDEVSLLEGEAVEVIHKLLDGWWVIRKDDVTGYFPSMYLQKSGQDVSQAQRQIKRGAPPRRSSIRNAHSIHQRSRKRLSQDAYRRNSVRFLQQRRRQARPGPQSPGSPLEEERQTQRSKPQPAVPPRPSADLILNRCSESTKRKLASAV
# Autophagy HCS – modulators of autophagy | MEF GFP-LC3 puncta imaging; test concentration mostly 10 µM | calls only at 10 µM (by protocol) | 190,000 compounds, 0.98% hits | AID 463193;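 active means percentage of spot-positive cells more than 3 SD above its plate mean, without a fluorescence outlier flag or 80% toxicity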;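 further: spot-positive cell cutoff set from DMSO-treated cells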
# TNAP inh hi DEA – blocks human TNAP under high phosphate acceptor concentration; 200,000 compounds, 0.03% hits; inhibition, % at 20 µM; purified TNAP, CDP-star luminescence, 1 M DEA;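 active means over 50% inhibition of tissue-nonspecific alkaline phosphatase at 20 µM in the single-dose screen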;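 further: plate controls were DMSO wells for no effect and EDTA-quenched wells as full inhibition for full effect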
# Active calls of the source: *; i = inactive; . = no result shown; + = active, no number.
SMILES,TNAP inh noacc,TNAP act hi DEA,Insulin prom up,NCF1 inh,Autophagy HCS,TNAP inh hi DEA
CCCCc1n[nH]c2c1C(=O)CC(C)(C)C2,87*,1,-0.09,-11,i,-3
O=C(c1ccc2c(c1)C(=O)N(CCCO)C2=O)c1ccc2c(c1)C(=O)N(CCCO)C2=O,-11,1,1.3,1,i,-2
O=C(CSc1n[nH]c(-c2ccccc2)n1)NCc1cccc(C(=O)O)c1,70*,1,-0.02,5,i,-5
CN(CC(=O)Nc1ccc(S(=O)(=O)N2CCCC2)cc1)CC(=O)Nc1cccc(F)c1,-10,1,-0.2,-7,i,0
O=C(Cc1nc(-c2ccc([N+](=O)[O-])cc2)cs1)Nc1ccccc1,-4,1,8.6*,-16,i,-1
COc1ccc2[nH]c3c(C)c4ccncc4c(C)c3c2c1,.,.,-2.7,92*,.,.
Cc1ccc2nc(SCC(=O)c3c(C)[nH]c4ccccc34)[nH]c2c1,-45,1,0.08,-50,i,1
CC(C)OP(=O)(OC(C)C)C(Nc1ccccc1)c1cccnc1 (stereo unspecified),.,.,-0.1,-2,.,.
CCOc1ncccc1C(=O)OCC(=O)Nc1c(C)cccc1C,-5,1,-0.23,3,i,0
N=c1c2c3c(sc2ncn1Nc1ccccc1)CCC3,.,.,-0.15,7,.,.
c1ccc(C(c2ccccc2)c2noc(CN3CCC(c4ccncc4)CC3)n2)cc1,-6,1.1,-0.11,-6,i,-6
N=c1n(CCOc2ccccc2)c2ccccc2n1CCN1CCOCC1,-12,1,-0.46,-2,+,-4
NS(=O)(=O)c1ccc(CCNC(=O)CNS(=O)(=O)c2cccc(Br)c2)cc1,76*,0.9,0.93,2,i,12
FC(F)(F)c1cccc(CN2CCC(c3cc(-c4cccs4)n[nH]3)CC2)c1,-23,1,-1.1,-16,i,-5
Cc1ccc(C2C(C#N)=C(N)Oc3n[nH]c(-c4cccs4)c32)cc1 (stereo unspecified),9,0.9,-0.15,-6,i,7
C=CCOC(=O)C1=C(C)NC(SCC(=O)Nc2ccc(C)c(Cl)c2)=C(C#N)C1c1ccco1 (stereo unspecified),-6,1.1,0.25,-8,+,-8
CCOc1ccc(NC(=O)CC(NCc2ccccn2)C(=O)O)cc1 (stereo unspecified),-70,1.1,-0.47,0,i,-5
Cn1c(=O)c2c(nc(N3CCN(c4ccc([N+](=O)[O-])cc4)CC3)n2C)n(C)c1=O,.,.,-0.18,-10,.,.
Cc1ccc(S(=O)(=O)/N=C2/C=C(Sc3ncn[nH]3)C(=O)c3ccccc32)c(C)c1,26,0.9,-0.15,37*,i,6
Cc1ccc(OCc2ccc(C(=O)Nc3nc4ccccc4n3Cc3ccccc3)o2)c([N+](=O)[O-])c1,-6,1,-0.32,32*,i,0
N#Cc1nc(COc2ccc(-c3ccccc3)cc2)oc1NCCCN1CCOCC1,-13,1.1,0.4,7,i,-9
O=C1Nc2ccccc2Oc2cc([N+](=O)[O-])cc(Oc3ccccc3)c21,-8,1,2.8,-106,+,-2
Nc1c(C2=NCCO2)nnn1Cc1ccccc1,-11,1,0.48,44*,i,-2
CC(=O)Nc1ccc(S(=O)(=O)NCC(=O)NCCc2ccc(S(N)(=O)=O)cc2)cc1,16,1,-0.45,-3,i,4
O=C(O)/C(=C\c1ccco1)NC(=O)c1cccc2ccccc12,-8,1,.,127*,i,2
SMILES,TNAP inh noacc,TNAP act hi DEA,Insulin prom up,NCF1 inh,Autophagy HCS,TNAP inh hi DEA
CN(C)S(=O)(=O)c1ccc2[nH]cc(/C=C/c3nc4ccccc4c(=O)n3-c3ccccc3)c2c1,1,1,.,-39,i,0
CC(=O)Nc1c(O)nc(SCC(=O)Nc2nnc(CC(C)C)s2)[nH]c1=O,-11,1,.,-21,+,-4
CCn1cc(C(=O)N2CCc3ccccc3C2)c(=O)c2cc(S(=O)(=O)N3CCCCC3)ccc21,-3,1,0.21,-5,+,-2
Cc1c(Cl)cccc1NC(=S)N(CCN(C)C)C(C)c1ccco1 (stereo unspecified),.,.,-0.6,-9,.,.
Nc1ccc(C(=O)N/N=C\C=C\c2ccc([N+](=O)[O-])cc2)cc1,6,1,-0.7,4,+,4
Cc1ncc(C[n+]2csc(CCOC(=O)CC34CC5CC(CC(C5)C3)C4)c2C)c(N)n1,-10,0.9,-0.4,3,i,6
O=C1N(Cc2cccc(Cl)c2)C[C@@H]2C[C@@H](c3cccn3-c3nccs3)N3CCC[C@@]123,-6,1,-1.2,-6,i,-3
Cc1cccc(NC(=O)CCN2C(=O)c3ccccc3C2=O)n1,-13,1.1,.,-8,+,-6
CCN1/C(=C\C=C(C(C)=O)C(C)=O)Sc2ccccc21,39,0.6,7.7*,-42,i,38
O=C(O)c1ccc(-c2ncc[nH]2)cc1,-2,1,0.31,-5,i,2
CCCN1C(=O)/C(=C\C=C2\N(CC)c3ccccc3C2(C)C)SC1=S,42,0.6,.,-240,+,42
COc1ccc(CCN=C(N)NS(=O)(=O)c2ccc(C)cc2)cc1OC,-16,1.1,-0.92,1,i,-6
CN(C)C=Nc1c(Br)cc(Br)c2nonc12,-11,1,.,-117,+,0
COCCN1C(=O)/C(=C/c2ccc(N3CCCC3)cc2C)SC1=S,47,0.5,.,-261,+,48
CNC(=O)CCc1[nH]c2ccccc2c1Sc1ccccc1,-4,1,1.1,34*,i,-1
COc1cccc(C(=O)Nc2ccc(-c3nc4ccccc4o3)c(O)c2)c1,-12,1.1,-0.51,-114,i,-6
COc1cc(CNn2nnnc2N)ccc1OCC(=O)NC(C)(C)C,-11,1.1,-0.16,0,i,-7
O=C(OCc1ccc(F)cc1)c1ccc2ccccc2n1,-14,1.1,0.33,-9,i,-7
Cc1cc(C)c2nc(C)cc(Nc3ccc(C(=O)N(C)C)cc3)c2c1,.,.,-0.42,1,.,.
C#CCn1c(=NC(=O)c2ccc(S(=O)(=O)N3CCc4ccccc4C3)cc2)sc2cc(S(N)(=O)=O)ccc21,-2,1,-0.17,1,+,4
O=C(Nc1ccc(Cl)c(C(F)(F)F)c1)NC1CC2CCCC(C1)N2C1CC1 (stereo unspecified),.,.,.,.,+,.
C=CCC1(/C=N/O)CCOC(C)(C)C1 (stereo unspecified),.,.,0.31,64*,.,.
CCn1cc(C(C)(C)C)c(C#N)c1NC(C)=O,-14,1,-0.54,-7,+,-4
